Assay results as given in the RNAGym collection of RNA variant scans (doi:10.1126/science.aae0568).
Variants at the floor of the assay were thinned out.

B1: tRNA (parent)
chain: GUUCCGUUGGCGUAAUGGUAACGCGUCUCCCUCCUAAGGAGAAGACUGCGGGUUCGAGUCCCGUACGGAACG

Variants of: B1
Assay: yeast fitness relative to wild type (ratio to wild type); higher = fitter; tRNA-Arg(CCU), competitive growth, 37 C, YPD
Outline: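 Gene amplicons from the start population and from each of six end populations were read by 100-nucleotide paired-end sequencing. Those end populations came from pooled Saccharomyces cerevisiae strains carrying tRNA-Arg(CCU) gene variants at the native locus, competed in YPD at 37°C for 24 hours. Fitness relative to wild type was worked out from changes in genotype frequencies. Genotypes needed ≥ 100 starting reads, and estimates < 0.5 were set to 0.5.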

| Variant | yeast fitness |
| --- | --- |
| GUUCCGGUGGCGUAAUGGUAACGUGUCUCCCUCCUAAGGAGAAGGCUGCGGGUUCGAGUCCCGUACGGAACG [U7G C24U A45G] | 0.601 |
| GUUCCGGUGGCGUAAUGGUAACGUGUCUCCCUUCUAAGGAGAAGACUGCGGGUUCGAGUCCCGUACGGAACG [U7G C24U C33U] | 0.568 |
| GUUCCGGUGGUCUAAUGGUAACGCGUCUCCCUUCUAAGGAGAAGACUGCGGGUUCGACUCCCGUACGGAACG [U7G C11U G12C C33U G58C] | ≤ 0.5 |
| GUUCCGGUGGCGUAAUGGUAACGCCUCUCCCUCCUAAGGAGAAGACUGCGGGUUCGAGUCCCGUACGGAACG [U7G G25C] | 0.958 |
| GUUCCGGUGGCGUAAUGGUAACGCGUCUCCCUCCUAAGAAGAAGACUGCGGGUUUGAGUCCCGUACGCAACG [U7G G39A C55U G68C] | 0.594 |
| GUUCCGGUGGCGUAAUGGUAACGCGUCUCUCUCCUGAGGAGAAGACUGCGGGUUGGAGUCCCGUACGGAACG [U7G C30U A36G C55G] | ≤ 0.5 |
| GUUCCGGUGGCGUAAUGGUAACGCCUCUCCCUCCUAAGGAGAAGACUGCGGGUUCAAGUCCCGUACGGAACG [U7G G25C G56A] | 0.697 |
| GUUCCGGUGGCGUAAUGGUAACGCGUCUCCCUCCUAAAGGGAAGACUGCGGGUUCGAGUCCCGUAAGGAACG [U7G G38A A40G C66A] | ≤ 0.5 |
| GUUCCGGUGGCGUAAUGGUAACGCGUCUCUCUCCUAAAGAGAAGACUGCAGGUUCGAGUCCCGUACGGAACG [U7G C30U G38A G50A] | 0.589 |
| GUUCCGGUGGCGUAAUGGUAACGCGUCUGCCUCCUAAGGAGAAGAUUGCGGGUUCGAGUCCCGUUCGGAACG [U7G C29G C46U A65U] | ≤ 0.5 |
| GUUCCGGUGGCGUAAUGGUAAGGCGUCUCCCUCCUAAGGAGAAGACUGCAGGUUCGAGUCCCGUACGGAACG [U7G C22G G50A] | 0.514 |
| GUUCCGGUGGCGUAAUGGUAACGCGUUUCCCUCCUAAGGAGAAGACUGCGGGUUCGAGUCCCGUACGGAACG [U7G C27U] | 0.792 |
| GUUCCGGUGGCGUAAUGGUAACGCGUCUCCCUCCUAAGGAAAAGACUGCGGGUUCGAGUCCCGUACGGAACG [U7G G41A] | 0.776 |
| GUUCCGGUGGCGUAAUGGUAACGCGUGUCCCUCCUAAGCAGAAGACCGGGGGUUCGGGUCCCGUACGGAACG [U7G C27G G39C U47C C49G A57G] | ≤ 0.5 |
| GUUCCGGUGGCGUAAUGGUAACGCGUCUCCCUCCUAAGAAGAAGACUGCGGGUUCGAGUCCCGUAUGGUACG [U7G G39A C66U A69U] | ≤ 0.5 |
| GUUCCGGUGGCGUAAUGGUAACGCGUGGCCCUCCUAAGGAGAAGACUGCGGGUUCGAGUCCCGUACGGAACG [U7G C27G U28G] | 0.531 |
| GUUCCGGUGGCGUAAUGGUAACGCGUCUCCCUCCUAAGGAGAAGACUGCGGGUUCAAGUCCAGUACGGAACG [U7G G56A C62A] | 0.572 |
| GUUCCGGUGGCGUAAUGGUAACGCGUCUCCCUCCUAAGGACAAGACUGCGGGUUCGAGUCCCGUACGGCACG [U7G G41C A69C] | ≤ 0.5 |
| GUUCCGGUGGCGUAAUGGUAACGCGUCUCCCUCCUAAGGAGAAGACUGCGGGUUCGAGUCCCGUGUGGAACG [U7G A65G C66U] | 0.876 |

| Variant | yeast fitness |
| --- | --- |
| GUUCCGGUGGCGUAAUGGUAACGCGUCUGCCUCCUAAGGAGAAGAUUGCUGGUUCGAGUCCCGUACGGAACG [U7G C29G C46U G50U] | ≤ 0.5 |
| GUUCCGGUGGCGUAAUGGUAACACGUCUUCCUCCUUAGGAGAAGACUGCGGGUUCGAGUCCCGUACGGAACG [U7G G23A C29U A36U] | ≤ 0.5 |
| GUUCCGGUGGCGUAAUGGUAACGCGUCUCUCUCCUAAGGAGAAGACAGCGGGUUCGAGUCCCGUACGGAACG [U7G C30U U47A] | ≤ 0.5 |
| GUUCCGGUGGAGUAAUGGUAAGGCGUCUCGCUCCUAAGGAGAAGACUGCGGGUUCGAGUCCCGUACGGAACG [U7G C11A C22G C30G] | ≤ 0.5 |
| GUUCCGGUGCCGUAAUGGUAACGCGUCUCCCUCCUAAGGAGAACACUGCGGGUUCGAGUCCCGUACGGUACG [U7G G10C G44C A69U] | 0.617 |
| GUUCCGGUGGCGUAAUGGUAACGCGUCUCCUUCCUAAGGAGAAGACUGCGGGUUCGAGUCCCGUACGGUACG [U7G C31U A69U] | 0.628 |
| GUUCCGGUGGGGUAAUGGUAACGCGUCUCCCUCUUAAGGAAAAGACUGCGGGUUCGAGUCCCGUACGGAACG [U7G C11G C34U G41A] | 0.525 |
| GUUCCGGUGGCGUAAUGGUAACGCGUGUCACUCCUAAGGAGAAGACUGCGGGUUCGAGUCCGGUACGGAACG [U7G C27G C30A C62G] | ≤ 0.5 |
| GUUCCGGUGGCGUAAUGGUAACGCGUGUCCCUCCUAAGGUGAAGACUGGGGGUUCGAGUCCCGUACGGAACG [U7G C27G A40U C49G] | ≤ 0.5 |
| GUUCCGGUGGCGUAAUGGUAACGCGUCUCCCUCAUAAGGAGAAGACUGCGGGUUCGAGUCCCGUACGGAACG [U7G C34A] | 0.757 |
| GUUCCGGUGGCGUAAUGGUAACGCGUCUCCCUCCUAAGGACAAGACUGCGGGUUCGACUCCCGUACGGAACG [U7G G41C G58C] | ≤ 0.5 |
| GUUCCGGUGGCGUAAUGGUAACGCGUCUACCUCAUAAGGAGAAGACUGCGGGUUCGAGUCCAGUACGGAACG [U7G C29A C34A C62A] | ≤ 0.5 |
| GUUCCGGUGGCGUAAUGGUAACGCGUCUCCUUGCUAAGGAGUAGACUGCGGGUUCGAGUCCCGUACGGAACG [U7G C31U C33G A42U] | 0.563 |
| GUUCCGGUGGCGUAAUGGUAACGCGUCUCCCUCCUAAGGAGAAGACUGCGGGUUGGAGUCCCGUACGGAACG [U7G C55G] | 0.655 |
| GUUCCGGUGGCCUAAUGGUAACCCGUCUGCCUCCUAAGGAGAAGACUGCGGGUUCGUGUACCGUACGCAACG [U7G G12C G23C C29G A57U C60A G68C] | ≤ 0.5 |
| GUUCCGGUGGCGUAAUGGUAACGCGUCUCCCUCCUAAGGAGAAGACUGCGGGUUCGAGUCCUGUACGGAACG [U7G C62U] | 0.893 |
| GUUCCGGUGGCGUAAUGGUAACGCGUCUCCCUCCUAAGCAGAAGACUGCGGGUUCGGGUCCCGUACGGAACG [U7G G39C A57G] | ≤ 0.5 |
| GUUCCGGUGGCGUAAUGGUAACGCGUCUCCCUCCUAAGGAGAAGACUGCGGGUUCGAGUCCCGUACGGAUCG [U7G A70U] | 1.01 |
| GUUCCGGUGGCGUAAUGGUAAGGCGUCACCGUCCUAAGGAGAAGACUGCGGGUUAGAGUCCCGUACGCAACG [U7G C22G U28A C31G C55A G68C] | ≤ 0.5 |
